Key:
Format in all cases: functional
[1] = target: T1, Metabotropic glutamate receptor 6 (Rattus norvegicus, UniProt P35349); test: Effective concentration for agonistic activity at Metabotropic glutamate receptor 6; Not active
[2] = target: T2, Metabotropic glutamate receptor 3 (Rattus norvegicus, UniProt P31422); test: Inhibitory concentration required for antagonistic activity at Metabotropic glutamate receptor 3
[3] = target: T1, Metabotropic glutamate receptor 6; test: Effective concentration required for agonistic activity at Metabotropic glutamate receptor 6
[4] = target: T3, Metabotropic glutamate receptor 2 (Rattus norvegicus, UniProt P31421); test: Effective concentration required for agonistic activity at Metabotropic glutamate receptor 2; Not active
T3 sequence (P31421 whole entry): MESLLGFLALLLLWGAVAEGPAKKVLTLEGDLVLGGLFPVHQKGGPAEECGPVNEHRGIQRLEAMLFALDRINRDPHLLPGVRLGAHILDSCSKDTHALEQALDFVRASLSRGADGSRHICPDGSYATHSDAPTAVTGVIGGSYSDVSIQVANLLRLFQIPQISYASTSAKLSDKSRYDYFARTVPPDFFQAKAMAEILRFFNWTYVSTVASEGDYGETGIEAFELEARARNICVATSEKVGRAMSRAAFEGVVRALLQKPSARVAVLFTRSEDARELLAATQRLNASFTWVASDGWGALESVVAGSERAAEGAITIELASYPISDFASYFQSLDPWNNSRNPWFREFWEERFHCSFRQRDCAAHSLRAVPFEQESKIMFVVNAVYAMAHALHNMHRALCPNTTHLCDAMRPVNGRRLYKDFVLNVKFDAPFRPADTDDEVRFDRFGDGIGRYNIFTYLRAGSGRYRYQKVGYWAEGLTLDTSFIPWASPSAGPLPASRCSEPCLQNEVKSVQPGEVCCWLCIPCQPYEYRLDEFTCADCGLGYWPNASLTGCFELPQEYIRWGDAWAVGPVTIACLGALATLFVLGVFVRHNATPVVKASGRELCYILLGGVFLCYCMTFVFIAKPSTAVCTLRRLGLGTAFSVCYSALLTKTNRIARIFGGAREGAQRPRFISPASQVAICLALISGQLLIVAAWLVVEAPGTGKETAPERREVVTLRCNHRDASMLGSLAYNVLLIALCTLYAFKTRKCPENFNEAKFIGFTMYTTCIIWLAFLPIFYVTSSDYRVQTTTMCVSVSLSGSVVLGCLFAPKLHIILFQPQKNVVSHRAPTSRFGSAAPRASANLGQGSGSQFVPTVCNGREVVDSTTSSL

[5] = target: T2, Metabotropic glutamate receptor 3; test: Inhibitory concentration required for antagonistic activity at Metabotropic glutamate receptor 3; Not active
[6] = target: T3, Metabotropic glutamate receptor 2; test: Inhibitory concentration required for antagonistic activity at Metabotropic glutamate receptor 2; Not active
In short: (§1)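 Antagonism at mGluR2 stably expressed in CHO cells, tested against 2 μM glutamate and read as forskolin-induced cAMP formation. Dose-response curves; means ± SEM from at least three experiments run in triplicate.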

[7] = target: T2, Metabotropic glutamate receptor 3; test: Effective concentration required for agonistic activity at Metabotropic glutamate receptor 3; Not active
In short: (§2)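 Agonist activity at mGluR3, stably expressed in CHO cells together with a chimeric construct. Dose-response curves; means ± SEM from at least three experiments run in triplicate.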

[8] = target: T1, Metabotropic glutamate receptor 6; test: Effective concentration required for partial agonistic activity at Metabotropic glutamate receptor 6; Partial agonist
[9] = target: T3, Metabotropic glutamate receptor 2; test: Effective concentration required for agonistic activity at Metabotropic glutamate receptor 2
[10] = target: T2, Metabotropic glutamate receptor 3; test: Effective concentration required for agonistic activity at Metabotropic glutamate receptor 3; in short: as §2
[11] = target: T3, Metabotropic glutamate receptor 2; test: Effective concentration required for partial agonistic activity at Metabotropic glutamate receptor 2; Partial agonist
[12] = target: T3, Metabotropic glutamate receptor 2; test: Inhibitory concentration required for antagonistic activity at Metabotropic glutamate receptor 2; in short: as §1
[13] = target: T2, Metabotropic glutamate receptor 3; test: Effective concentration required for partial agonistic activity at Metabotropic glutamate receptor 3; Partial agonist; in short: as §2

T2 sequence (P31422 whole entry): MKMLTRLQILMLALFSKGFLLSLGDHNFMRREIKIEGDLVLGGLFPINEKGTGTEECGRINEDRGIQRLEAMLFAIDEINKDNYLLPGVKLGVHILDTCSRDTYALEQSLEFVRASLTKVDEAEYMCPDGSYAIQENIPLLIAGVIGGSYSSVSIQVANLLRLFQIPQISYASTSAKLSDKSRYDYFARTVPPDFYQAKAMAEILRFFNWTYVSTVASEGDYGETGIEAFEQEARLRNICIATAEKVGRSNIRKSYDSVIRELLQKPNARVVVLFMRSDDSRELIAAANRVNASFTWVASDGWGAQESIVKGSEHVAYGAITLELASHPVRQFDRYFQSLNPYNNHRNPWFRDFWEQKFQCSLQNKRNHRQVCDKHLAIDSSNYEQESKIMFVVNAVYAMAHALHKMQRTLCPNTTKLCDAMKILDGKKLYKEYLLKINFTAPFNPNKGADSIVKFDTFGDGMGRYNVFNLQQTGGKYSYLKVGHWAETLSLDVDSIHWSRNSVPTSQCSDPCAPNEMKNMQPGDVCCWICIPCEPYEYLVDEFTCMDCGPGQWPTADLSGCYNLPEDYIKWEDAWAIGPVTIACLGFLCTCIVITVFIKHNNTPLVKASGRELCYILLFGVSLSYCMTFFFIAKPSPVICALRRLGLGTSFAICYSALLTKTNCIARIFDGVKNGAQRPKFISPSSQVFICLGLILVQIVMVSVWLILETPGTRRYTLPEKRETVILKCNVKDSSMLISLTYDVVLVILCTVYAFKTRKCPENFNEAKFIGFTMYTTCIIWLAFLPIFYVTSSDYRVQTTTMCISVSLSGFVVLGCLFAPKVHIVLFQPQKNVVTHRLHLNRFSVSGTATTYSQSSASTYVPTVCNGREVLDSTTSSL
T1 sequence (P35349 whole entry): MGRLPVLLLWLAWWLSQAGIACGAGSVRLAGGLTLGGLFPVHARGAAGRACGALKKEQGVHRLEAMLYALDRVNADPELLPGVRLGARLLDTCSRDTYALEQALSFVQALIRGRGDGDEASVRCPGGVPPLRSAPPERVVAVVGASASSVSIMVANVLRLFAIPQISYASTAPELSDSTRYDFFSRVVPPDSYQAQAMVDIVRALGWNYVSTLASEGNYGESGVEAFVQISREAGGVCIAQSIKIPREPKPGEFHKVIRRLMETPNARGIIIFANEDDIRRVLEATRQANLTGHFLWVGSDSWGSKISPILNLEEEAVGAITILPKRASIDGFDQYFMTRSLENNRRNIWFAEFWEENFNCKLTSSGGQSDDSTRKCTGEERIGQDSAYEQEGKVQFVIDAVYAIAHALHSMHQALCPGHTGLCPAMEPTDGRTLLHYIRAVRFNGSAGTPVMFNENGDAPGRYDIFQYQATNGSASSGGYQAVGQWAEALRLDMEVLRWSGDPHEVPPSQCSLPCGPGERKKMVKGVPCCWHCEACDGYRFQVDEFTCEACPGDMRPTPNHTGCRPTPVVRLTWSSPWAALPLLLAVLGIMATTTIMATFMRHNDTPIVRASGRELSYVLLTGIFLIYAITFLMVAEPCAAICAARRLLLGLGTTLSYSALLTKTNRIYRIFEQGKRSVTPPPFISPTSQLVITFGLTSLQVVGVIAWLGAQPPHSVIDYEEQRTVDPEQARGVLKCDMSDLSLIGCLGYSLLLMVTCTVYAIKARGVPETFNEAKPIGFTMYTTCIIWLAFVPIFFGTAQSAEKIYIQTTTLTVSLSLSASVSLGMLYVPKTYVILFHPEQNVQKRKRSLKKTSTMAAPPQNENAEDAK

SMILES | EC50 [1] | IC50 [2] [µM] | EC50 [3] [µM] | IC50 [5] | EC50 [7] | EC50 [9] [µM] | other results
CC(N)(C(=O)O)C1CC1C(=O)O (configuration not stated) | Not Active | 68 |  |  |  |  | 
N[C@]1(C(=O)O)C[C@H](C(=O)O)N(Cc2cccc([N+](=O)[O-])c2)C1 |  | 93 | 100 |  |  |  | 
COc1ccc(CN2C[C@@](N)(C(=O)O)C[C@@H]2C(=O)O)cc1 |  | 190 | 320 |  |  |  | 
N[C@]1(C(=O)O)C[C@H](C(=O)O)N(C(C(=O)O)c2ccccc2)C1 (some centres not stated) |  | 21 | 22 |  |  |  | 
Cl.Cl.N[C@]1(C(=O)O)C[C@H](C(=O)O)N(Cc2cc([N+](=O)[O-])cc([N+](=O)[O-])c2)C1 |  |  | 210 | Not Active | Not Active |  | EC50 [4]: Not Active; IC50 [6]: Not Active
Cl.Cl.N[C@]1(C(=O)O)C[C@H](C(=O)O)N(Cc2ccc([N+](=O)[O-])cc2)C1 | Not Active |  |  | Not Active | Not Active | 160 | 
Cl.Cl.N[C@]1(C(=O)O)C[C@H](C(=O)O)N(CC(=O)O)C1 | Not Active |  |  | Not Active | Not Active |  | EC50 [11]: 0.61 µM
N[C@@]1(C(=O)O)CN[C@@H](C(=O)O)C1 | Not Active |  |  |  |  | 0.48 | EC50 [10]: 1.7 µM
CC(N)(C(=O)O)c1ccc(C(=O)O)cc1 (configuration not stated) | Not Active | 270 |  |  |  |  | IC50 [12]: 290 µM
Cl.Cl.Cl.Nc1ccc(CN2C[C@@](N)(C(=O)O)C[C@@H]2C(=O)O)cc1 | Not Active |  |  | Not Active | Not Active |  | EC50 [11]: 2.3 µM
Cl.Cl.N[C@]1(C(=O)O)C[C@H](C(=O)O)N(Cc2ccccc2C#Cc2ccccc2)C1 | Not Active | 23 |  |  |  |  | 

More lines, main results first:

EC50 [1] | IC50 [2] [µM] | EC50 [3] [µM] | IC50 [5] | EC50 [7] | EC50 [9] [µM] | SMILES | other results
 | 27 |  |  |  | 6.1 | N[C@]1(C(=O)O)C[C@H](C(=O)O)N(Cc2ccccc2O)C1 | EC50 [8]: 88 µM
Not Active |  |  |  |  | 37 | Cl.Cl.Cl.N[C@]1(C(=O)O)C[C@H](C(=O)O)N(Cc2ccccn2)C1 | EC50 [10]: 37 µM
 |  | 110 |  |  | 4 | N[C@]1(C(=O)O)C[C@H](C(=O)O)N(Cc2ccccc2[N+](=O)[O-])C1 | EC50 [10]: 6.8 µM
 |  | 310 |  |  |  | N[C@]1(C(=O)O)C[C@H](C(=O)O)N(Cc2ccccc2Br)C1 | 
 |  | 57 | Not Active | Not Active |  | Cl.Cl.N[C@]1(C(=O)O)C[C@H](C(=O)O)N(Cc2cccc(C(=O)O)c2)C1 | EC50 [4]: Not Active; IC50 [6]: Not Active
Not Active |  |  | Not Active | Not Active | 35 | Cl.Cl.Cl.Nc1ccccc1CN1C[C@@](N)(C(=O)O)C[C@@H]1C(=O)O | 
 |  | 58 | Not Active | Not Active |  | Cl.Cl.N[C@]1(C(=O)O)C[C@H](C(=O)O)N(Cc2ccc(C(=O)O)cc2)C1 | EC50 [11]: 4.7 µM
Not Active |  |  | Not Active | Not Active | 950 | Cl.Cl.N[C@]1(C(=O)O)C[C@H](C(=O)O)N(Cc2cccc(O)c2)C1 | 
 |  | 74 |  |  | 24 | N[C@]1(C(=O)O)C[C@H](C(=O)O)N(Cc2ccc(O)cc2)C1 | EC50 [13]: 7.5 µM
Not Active |  |  | Not Active | Not Active | 33 | Cl.Cl.N[C@]1(C(=O)O)C[C@H](C(=O)O)N(Cc2ccccc2C(=O)O)C1 | 

Source: ChEMBL document CHEMBL1133874, “Synthesis of N(1)-substituted analogues of (2R,4R)-4-amino-pyrrolidine-2,4-dicarboxylic acid as agonists, partial agonists, and antagonists of group II metabotropic glutamate receptors” (Bioorg Med Chem Lett, 2001)
